Test results: ChEMBL document CHEMBL4052819 (2017)
Converted amounts (≈) assume the structure as drawn. The source made the active and inactive calls. No cut-off for these calls is given here. Non-standard residues stand in square brackets, D forms with d. Residues, ends and D or L forms follow the SMILES beside them. *: point of attachment. Decanoyl = CCCCCCCCCC(=O)*; Dab = NCC[C@H](N)C(=O)O

Legend:
Type in all cases: functional
Klebsiella pneumoniae [1] = assay: Potentiation of rifampicin-mediated antibacterial activity against Klebsiella pneumoniae ATCC 700603 assessed as decrease in rifampicin MIC at 1.56 to 12.5 ug/ml by broth dilution method relative to control
Klebsiella pneumoniae [2] = assay: Potentiation of rifampicin-mediated antibacterial activity against Klebsiella pneumoniae ATCC 13883 assessed as decrease in rifampicin MIC at 1.56 to 12.5 ug/ml by broth dilution method relative to control
Escherichia coli [3] = assay: Bactericidal activity against Escherichia coli ATCC 25922; conditions: read-out: MBC99.9
How it was run: (§1)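 MBC from MIC plates at end point: 50 μL from each well with no visible growth plated on tryptic soy agar and counted. MBC taken as lowest concentration giving ≥99.9% fall in viable count relative to initial inoculum. Three independent experiments, one replicate each.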

Staphylococcus aureus [4] = assay: Bactericidal activity against Staphylococcus aureus ATCC 29213; conditions: read-out: MBC99.9; how it was run: as §1
Pseudomonas aeruginosa [5] = assay: Bactericidal activity against Pseudomonas aeruginosa ATCC 27853; conditions: read-out: MBC99.9; how it was run: as §1
Staphylococcus aureus [6] = assay: Antibacterial activity against methicillin-resistant Staphylococcus aureus LAC
Pseudomonas aeruginosa [7] = assay: Bactericidal activity against Pseudomonas aeruginosa ATCC 27853 after 60 mins in presence of LPS
How it was run: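 P. aeruginosa at ~10^6 CFU/mL in TSB with E. coli O111:B4 LPS (final 10, 25, 50 or 100 μg/mL), then compound at final 16 μg/mL. Incubated 37 °C, 200 rpm, 60 min; survivors counted on TSA. Three independent experiments, one replicate each.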

Staphylococcus aureus [8] = assay: Bactericidal activity against methicillin-resistant Staphylococcus aureus ATCC 43300; conditions: read-out: MBC99.9
How it was run: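 MBC taken at the end of the MIC test: 50 μL from each well without visible growth plated on tryptic soy agar. MBC = lowest concentration giving ≥99.9% reduction in viable cells relative to the initial inoculum. Three independent experiments, one replicate each.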

Staphylococcus aureus [9] = assay: Antibacterial activity against methicillin-resistant Staphylococcus aureus ATCC 43300 after 18 to 20 hrs by broth microdilution method
How it was run: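 Broth microdilution in tryptic soy broth: 2-fold dilutions mixed 1:1 with ~1.5 × 10^5 CFU/mL bacterial suspension in TSB, final 0.5–32 μg/mL, 37 °C for 18–20 h. MIC = lowest concentration with no visible growth. At least three independent experiments, one replicate each.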

Escherichia coli [10] = assay: Antibacterial activity against Escherichia coli ATCC 25922 after 18 to 20 hrs in presence of 95% serum by broth microdilution method
How it was run: (§2)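 Same microdilution with human serum as medium: compound 2-fold diluted in 100% serum, mixed 1:1 with 90% serum holding ~1.5 × 10^5 CFU/mL, giving 95% serum and final 0.5–64 μg/mL. MIC read as no visible growth after incubation as for the broth test.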

Enterococcus faecium [11] = assay: Antibacterial activity against Enterococcus faecium ATCC 19434 after 18 to 20 hrs by broth microdilution method
How it was run: (§3)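 Broth microdilution in tryptic soy broth: 2-fold dilutions mixed 1:1 with ~1.5 × 10^5 CFU/mL inoculum, final 0.5–32 μg/mL; 37 °C, 18–20 h. MIC taken as lowest concentration giving no visible growth. At least three independent experiments, one replicate each.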

Pseudomonas aeruginosa [12] = assay: Antibacterial activity against Pseudomonas aeruginosa ATCC 27853 after 18 to 20 hrs by broth microdilution method; how it was run: as §3
Staphylococcus aureus [13] = assay: Antibacterial activity against Staphylococcus aureus ATCC 29213 after 18 to 20 hrs by broth microdilution method; how it was run: as §3
Escherichia coli [14] = assay: Antibacterial activity against Escherichia coli ATCC 25922 after 18 to 20 hrs by broth microdilution method; how it was run: as §3
Klebsiella pneumoniae [15] = assay: Bactericidal activity against Klebsiella pneumoniae ATCC 13883; conditions: read-out: MBC99.9; how it was run: as §1
Acinetobacter baumannii [16] = assay: Antibacterial activity against Acinetobacter baumannii ATCC 19606 after 18 to 20 hrs by broth microdilution method; conditions: ATCC 19606 = CIP 70.34 = JCM 6841
Acinetobacter baumannii [17] = assay: Bactericidal activity against Acinetobacter baumannii ATCC 19606; conditions: ATCC 19606 = CIP 70.34 = JCM 6841, read-out: MBC99.9; how it was run: as §1
Klebsiella pneumoniae [18] = assay: Antibacterial activity against Klebsiella pneumoniae ATCC 13883 after 18 to 20 hrs by broth microdilution method
Staphylococcus aureus [19] = assay: Antibacterial activity against Staphylococcus aureus ATCC 29213 after 18 to 20 hrs in presence of 95% serum by broth microdilution method; how it was run: as §2
Staphylococcus aureus [20] = assay: Antibiofilm activity against methicillin-resistant Staphylococcus aureus LAC established catheter-associated biofilm model after 72 hrs
Enterococcus faecium [21] = assay: Bactericidal activity against Enterococcus faecium ATCC 19434; conditions: read-out: MBC99.9; how it was run: as §1

CC[C@H](C)[C@@H](NC(=O)[C@@H](NC(=O)[C@H](CCC(=O)O)NC(=O)[C@H](Cc1ccccc1)NC(=O)[C@@H](CCN)NC(=O)[C@H](CCN)NC(=O)[C@H](CO)NC(=O)[C@@H](Cc1c[nH]c2ccccc12)NC(=O)[C@@H](CO)NC(=O)CNC(=O)[C@@H](CCN)NC(=O)[C@H](N)C(C)C)C(C)C)C(=O)N[C@@H](C)C(=O)O
fold change (FC) (Klebsiella pneumoniae [1]): 256 - 512 | fold change (FC) (Klebsiella pneumoniae [2]): 256 - 512

CCCCCCCCCC(=O)N[C@@H](CCN)C(=O)N[C@H](C(=O)N[C@@H](CCN)C(=O)N[C@H](Cc1ccccc1)C(=O)N[C@@H](CC(C)C)C(=O)N[C@@H](CCN)C(=O)N[C@@H](C(=O)N[C@@H](CC(C)C)C(=O)N[C@@H](CO)C(N)=O)C(C)C)[C@@H](C)CC (Decanoyl-[Dab]I[Dab][dF]L[Dab][dV]LS-NH2)
MBC (Escherichia coli [3]): 8 µg/mL (≈ 6.99 µM) | MBC (Staphylococcus aureus [4]): 4 to 8 µg/mL (≈ 3.49 to 6.99 µM) | MBC (Pseudomonas aeruginosa [5]): 2 to 4 µg/mL (≈ 1.75 to 3.49 µM) | Activity (Staphylococcus aureus [6]): Active | Activity (Pseudomonas aeruginosa [7]): inactive | MBC (Staphylococcus aureus [8]): 2 to 4 µg/mL (≈ 1.75 to 3.49 µM) | MIC (Staphylococcus aureus [9]): 2 to 4 µg/mL (≈ 1.75 to 3.49 µM) | MIC (Escherichia coli [10]): 32 µg/mL | MIC (Enterococcus faecium [11]): 2 µg/mL (≈ 1.75 µM) | MIC (Pseudomonas aeruginosa [12]): 1 to 2 µg/mL (≈ 0.874 to 1.75 µM) | MIC (Staphylococcus aureus [13]): 2 to 4 µg/mL (≈ 1.75 to 3.49 µM) | MIC (Escherichia coli [14]): 2 to 8 µg/mL (≈ 1.75 to 6.99 µM) | MBC (Klebsiella pneumoniae [15]): 4 to 8 µg/mL (≈ 3.49 to 6.99 µM) | MIC (Acinetobacter baumannii [16]): 0.5 to 2 µg/mL (≈ 0.437 to 1.75 µM) | MBC (Acinetobacter baumannii [17]): 0.5 to 2 µg/mL (≈ 0.437 to 1.75 µM) | MIC (Klebsiella pneumoniae [18]): 2 to 4 µg/mL (≈ 1.75 to 3.49 µM) | MIC (Staphylococcus aureus [19]): 16 µg/mL | Activity (Staphylococcus aureus [20]): inactive | MBC (Enterococcus faecium [21]): 2 to 4 µg/mL (≈ 1.75 to 3.49 µM)
